The test system of series [1] is VHL-ElonginC-ElonginB (VCB) complex. Kind of series: Isothermal titration calorimetry. The class given is binding, human. To be noted: ITC, VCB ± SMARCA2^BD. Background: ITC needs no label: the signal is the heat of the interaction.
Series [2] is described as follows: Caco-2 permeability assay. The class given is in vitro ADME. As to conditions: human, Caco-2, pH 7.2. A general note: Passage across Caco-2 layers is used to estimate intestinal permeability.
Another series deals with NCI-H1703 cells. The series is described as follows: Proliferation assay. Format: cell-based, human. To be noted: SMARCA2/4 null cell line, 7 days.
Series [3] concerns SK-MEL-5 cells. Kind of series: Proliferation assay. Format: cell-based. As to conditions: Homo sapiens, SK-MEL-5, 168 h, read-out: anti-proliferative IC50, SK-MEL-5.
Another series has as its system MV-4-11 cells. Kind of series: Proliferation assay. Format: cell-based, human. To be noted: read-out: anti-proliferative IC50, MV-4-11; cell viability after 7 days.
Series [4] relates to proteome of MV-4-11 cells. The series is described as follows: TMT labelling mass spectrometry proteomics in MV-4-11 cells. The class given is cell-based, human. As to conditions: 333 nM, 8 h.
A further series has as its target SMARCA2^BD (Homo sapiens, UniProt P51531). The class given is binding.
In a further series the target is SMARCA2 (Homo sapiens, UniProt P51531). The series is described as follows: Protein degradation assay. Format: cell-based. As to conditions: MV-4-11 cells, 1 µM compound.
For another series, the target named is SMARCA4 (Homo sapiens, UniProt P51532). Kind of series: Protein degradation assay. To be noted: MV-4-11 cells, 1 µM compound. Format: cell-based.
For series [5], the system named is panel of cancer cell lines. Kind of series: Proliferation of a panel of cancer cell lines. The class given is cell-based, human. As to conditions: all cell lines tested.
In series [6] the test system is SK-MEL-5 cells. The series is described as follows: Real-time apoptosis measurement. The class given is cell-based, human. To be noted: SK-MEL-5, 0.3 µM, comparable to doxorubicin (1 µM).
The target of the next series is PBRM1 (Homo sapiens, UniProt Q86U86). Kind of series: Protein degradation assay, PBRM1 in NCI-H1568 cells. The class given is cell-based. As to conditions: read-out: DC50 PBRM1, 18 h. An outline of the steps:
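Cells seeded at 20000/well in 24-well plates and held overnight at 37 °C. Test compound added from DMSO stock (DMSO normalised), 18 h at 37 °C. Lysed 30 min on ice in 1% Triton, 350 mM KCl, 10 mM Tris pH 7.4, 10 mM DTT, benzonase, protease/phosphatase inhibitors. Target protein quantified by WES capillary electrophoresis, normalised to GAPDH. Two independent experiments.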

Chain of SMARCA4 (P51532 whole entry): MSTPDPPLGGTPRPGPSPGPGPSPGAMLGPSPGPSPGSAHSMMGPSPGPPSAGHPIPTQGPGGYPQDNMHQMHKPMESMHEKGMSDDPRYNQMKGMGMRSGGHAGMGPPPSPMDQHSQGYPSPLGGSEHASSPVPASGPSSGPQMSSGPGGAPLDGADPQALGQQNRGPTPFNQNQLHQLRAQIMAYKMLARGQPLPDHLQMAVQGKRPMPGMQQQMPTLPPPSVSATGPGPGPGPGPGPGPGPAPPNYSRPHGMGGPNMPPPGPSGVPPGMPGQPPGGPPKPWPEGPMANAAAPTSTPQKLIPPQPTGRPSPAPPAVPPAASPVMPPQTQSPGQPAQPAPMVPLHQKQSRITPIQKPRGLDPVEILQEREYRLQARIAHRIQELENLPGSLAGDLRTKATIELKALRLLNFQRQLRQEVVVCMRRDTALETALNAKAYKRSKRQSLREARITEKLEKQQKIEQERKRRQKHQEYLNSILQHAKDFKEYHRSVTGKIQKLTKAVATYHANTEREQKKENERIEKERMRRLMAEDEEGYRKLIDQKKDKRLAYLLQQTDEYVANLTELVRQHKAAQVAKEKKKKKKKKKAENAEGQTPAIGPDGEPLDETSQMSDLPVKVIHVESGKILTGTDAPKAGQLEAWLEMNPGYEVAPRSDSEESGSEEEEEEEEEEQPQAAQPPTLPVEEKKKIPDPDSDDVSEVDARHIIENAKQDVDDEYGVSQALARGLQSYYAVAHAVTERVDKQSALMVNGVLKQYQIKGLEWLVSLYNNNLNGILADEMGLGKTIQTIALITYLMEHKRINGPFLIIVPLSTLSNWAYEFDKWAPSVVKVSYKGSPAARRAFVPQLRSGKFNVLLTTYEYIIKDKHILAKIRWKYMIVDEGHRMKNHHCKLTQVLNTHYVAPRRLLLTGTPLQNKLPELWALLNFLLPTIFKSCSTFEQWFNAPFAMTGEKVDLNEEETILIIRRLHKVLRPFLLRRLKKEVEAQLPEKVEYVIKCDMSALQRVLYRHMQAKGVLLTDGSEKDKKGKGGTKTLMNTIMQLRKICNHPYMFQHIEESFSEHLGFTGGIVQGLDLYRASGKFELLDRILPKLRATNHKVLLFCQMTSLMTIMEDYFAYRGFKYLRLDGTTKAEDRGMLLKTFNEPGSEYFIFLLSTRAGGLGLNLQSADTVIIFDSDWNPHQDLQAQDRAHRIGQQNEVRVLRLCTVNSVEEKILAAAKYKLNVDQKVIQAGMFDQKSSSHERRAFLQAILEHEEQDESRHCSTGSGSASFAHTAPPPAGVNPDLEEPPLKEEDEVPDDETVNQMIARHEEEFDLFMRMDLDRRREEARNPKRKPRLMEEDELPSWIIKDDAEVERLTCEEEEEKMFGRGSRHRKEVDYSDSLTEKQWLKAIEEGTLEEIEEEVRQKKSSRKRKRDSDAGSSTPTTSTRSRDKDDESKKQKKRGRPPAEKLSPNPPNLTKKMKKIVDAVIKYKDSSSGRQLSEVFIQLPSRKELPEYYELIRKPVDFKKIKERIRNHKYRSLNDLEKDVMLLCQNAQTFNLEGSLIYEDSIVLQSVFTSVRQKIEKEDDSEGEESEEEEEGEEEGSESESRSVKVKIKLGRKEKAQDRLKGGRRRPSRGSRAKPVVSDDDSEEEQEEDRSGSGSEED
Chain of PBRM1 (Q86U86 whole entry): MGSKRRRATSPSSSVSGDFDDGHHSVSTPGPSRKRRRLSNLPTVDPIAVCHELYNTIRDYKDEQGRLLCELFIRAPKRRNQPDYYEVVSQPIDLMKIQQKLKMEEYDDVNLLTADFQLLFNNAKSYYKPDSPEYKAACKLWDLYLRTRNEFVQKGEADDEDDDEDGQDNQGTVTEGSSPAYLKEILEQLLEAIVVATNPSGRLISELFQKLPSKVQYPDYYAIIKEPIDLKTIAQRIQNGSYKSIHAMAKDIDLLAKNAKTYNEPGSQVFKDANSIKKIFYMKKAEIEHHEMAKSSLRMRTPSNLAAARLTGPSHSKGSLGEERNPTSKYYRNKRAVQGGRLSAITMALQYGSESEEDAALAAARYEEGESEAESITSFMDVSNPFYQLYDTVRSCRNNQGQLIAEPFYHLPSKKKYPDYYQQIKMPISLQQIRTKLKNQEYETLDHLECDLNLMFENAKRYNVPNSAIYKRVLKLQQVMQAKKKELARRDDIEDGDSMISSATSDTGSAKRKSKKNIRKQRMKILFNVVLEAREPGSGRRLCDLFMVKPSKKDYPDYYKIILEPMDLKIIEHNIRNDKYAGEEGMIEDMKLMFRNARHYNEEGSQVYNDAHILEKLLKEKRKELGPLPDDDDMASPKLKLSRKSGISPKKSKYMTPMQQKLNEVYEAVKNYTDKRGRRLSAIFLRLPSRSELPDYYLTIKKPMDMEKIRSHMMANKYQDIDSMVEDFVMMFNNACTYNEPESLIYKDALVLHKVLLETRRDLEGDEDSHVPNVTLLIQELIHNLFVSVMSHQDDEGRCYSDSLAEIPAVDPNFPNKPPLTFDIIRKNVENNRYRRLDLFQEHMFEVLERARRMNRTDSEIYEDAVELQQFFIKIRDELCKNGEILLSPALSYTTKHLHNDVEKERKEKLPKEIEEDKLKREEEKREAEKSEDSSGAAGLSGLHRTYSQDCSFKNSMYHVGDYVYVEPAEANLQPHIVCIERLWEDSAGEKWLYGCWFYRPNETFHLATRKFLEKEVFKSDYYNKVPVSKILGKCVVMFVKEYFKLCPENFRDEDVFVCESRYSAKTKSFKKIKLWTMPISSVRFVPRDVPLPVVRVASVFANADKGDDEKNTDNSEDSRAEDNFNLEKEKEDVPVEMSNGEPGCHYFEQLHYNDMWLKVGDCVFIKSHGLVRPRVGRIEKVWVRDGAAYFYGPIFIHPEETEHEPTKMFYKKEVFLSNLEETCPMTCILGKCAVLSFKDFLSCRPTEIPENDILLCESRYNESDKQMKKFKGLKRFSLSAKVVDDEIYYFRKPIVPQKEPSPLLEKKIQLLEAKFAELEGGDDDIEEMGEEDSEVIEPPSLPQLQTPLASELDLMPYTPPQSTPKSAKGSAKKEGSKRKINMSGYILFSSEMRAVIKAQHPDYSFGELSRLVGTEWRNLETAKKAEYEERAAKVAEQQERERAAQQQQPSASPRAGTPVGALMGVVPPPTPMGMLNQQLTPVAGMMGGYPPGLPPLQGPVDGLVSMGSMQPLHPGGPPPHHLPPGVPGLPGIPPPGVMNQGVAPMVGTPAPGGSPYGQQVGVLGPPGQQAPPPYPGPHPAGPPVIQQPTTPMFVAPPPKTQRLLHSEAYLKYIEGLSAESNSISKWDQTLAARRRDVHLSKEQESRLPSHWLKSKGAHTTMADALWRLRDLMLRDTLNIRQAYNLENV

Usually Papp B→A stands for how fast a substance crosses the layer from the basolateral side. Regarding `Cc1ncsc1-c1ccc(CNC(=O)[C@@H]2C[C@@H](O)CN2C(=O)[C@@H](NC(=O)C2(F)CC2)C(C)(C)C)c(OCCOCCOCCN2CCN(c3cc(-c4ccccc4O)nnc3N)CC2)c1` [PROTAC 1, (2S,4R)-N-(2-(2-(2-(2-(4-(3-amino-6-(2-hydroxyphenyl)pyridazin-4-yl)piperazin-1-yl)ethoxy)ethoxy)ethoxy)-4-(4-methylthiazol-5-yl)benzyl)-1-((S)-2-(1-fluorocyclopropane-1-carboxamido)-3,3-dimethylbutanoyl)-4-hydroxypyrrolidine-2-carboxamide], the “cooperativity α (binary KD/ternary KD)” value in series [1] worked out at 4.8. In [2], this compound had a Papp B→A at 2 h of 20.7 ×10⁻⁶ cm/s.
For orientation: IC50 means the concentration that gives 50% inhibition. For `Cc1ncsc1-c1ccc(CNC(=O)[C@@H]2C[C@H](O)CN2C(=O)[C@@H](NC(=O)C2(F)CC2)C(C)(C)C)c(OCCOc2ccc(CN3CCN(c4cc(-c5ccccc5O)nnc4N)CC3)cc2)c1` [cis-ACBI1, (2S,4S)-N-(2-(2-(4-((4-(3-amino-6-(2-hydroxyphenyl)pyridazin-4-yl)piperazin-1-yl)methyl)phenoxy)ethoxy)-4-(4-methylthiazol-5-yl)benzyl)-1-((S)-2-(1-fluorocyclopropane-1-carboxamido)-3,3-dimethylbutanoyl)-4-hydroxypyrrolidine-2-carboxamide], the “anti-proliferative effect in NCI-H1703” value in the series on NCI-H1703 cells was “no anti-proliferative effects”. Also, in the series with SK-MEL-5 cells [3], the IC50 was above 10000 nM.
One may read the efflux ratio as a quotient of directional permeabilities that is used to spot active efflux. In general, DC50 refers to the concentration at which degradation of the target reaches its halfway point. Consider `Cc1ncsc1-c1ccc(CNC(=O)[C@@H]2C[C@@H](O)CN2C(=O)[C@@H](NC(=O)C2(F)CC2)C(C)(C)C)c(OCCOc2ccc(CN3CCN(c4cc(-c5ccccc5O)nnc4N)CC3)cc2)c1` [ACBI1, (2S,4R)-N-(2-(2-(4-((4-(3-amino-6-(2-hydroxyphenyl)pyridazin-4-yl)piperazin-1-yl)methyl)phenoxy)ethoxy)-4-(4-methylthiazol-5-yl)benzyl)-1-((S)-2-(1-fluorocyclopropane-1-carboxamido)-3,3-dimethylbutanoyl)-4-hydroxypyrrolidine-2-carboxamide], for which the half-inhibitory concentration (IC50) in the series with MV-4-11 cells worked out at 29 nM; at SMARCA2^BD, 770 nM; in the series on SK-MEL-5 cells [3], 77 nM. Also, the “effect on cellular proteome” value in series [4] was “significant knockdown of SMARCA2, SMARCA4 and PBRM1 with minimal down-regulation of other proteins across the proteome”. The “anti-proliferative effect in NCI-H1703” value in the series with NCI-H1703 cells is recorded as “no anti-proliferative effects”. Further, the “time to half maximal degradation of SMARCA2” value at SMARCA2 is below 2 h. On SMARCA4, the “time to half maximal degradation of SMARCA4” value was below 2 h. The efflux ratio in series [2] is 1.7. In series [5], the “anti-proliferative effect across cell lines tested” value was “potent anti-proliferative effects”. Further, the “caspase activity / apoptosis” value in the series with SK-MEL-5 cells [6] is recorded as “increased caspase activity”. Moreover, the DC50 on PBRM1 worked out at 15.6 nM.

(Values after publication PMC6600871 (Nature chemical biology, 2019).)
